Source: PubChem BioAssay (several laboratories)
NR2E3 ag-1 = activates human NR2E3 receptor; actives 0.35% (n = 360,000); inhibition of corepressor binding, % at 3.98 µM; CHO-S Gal4-NCOR/VP16-NR2E3 two-hybrid, luciferase; Q9Y5X4;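 active = inhibition above the mean of all tested compounds plus 3 SD, cut at about 70% in these data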;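 note: 0% = DMSO with NR2E3 transfected cells and 100% = cells lacking NR2E3 construct; higher means lower luciferase signal from less NR2E3 corepressor binding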
Target sequence (Q9Y5X4 whole entry, looked up, the tested form may be a part): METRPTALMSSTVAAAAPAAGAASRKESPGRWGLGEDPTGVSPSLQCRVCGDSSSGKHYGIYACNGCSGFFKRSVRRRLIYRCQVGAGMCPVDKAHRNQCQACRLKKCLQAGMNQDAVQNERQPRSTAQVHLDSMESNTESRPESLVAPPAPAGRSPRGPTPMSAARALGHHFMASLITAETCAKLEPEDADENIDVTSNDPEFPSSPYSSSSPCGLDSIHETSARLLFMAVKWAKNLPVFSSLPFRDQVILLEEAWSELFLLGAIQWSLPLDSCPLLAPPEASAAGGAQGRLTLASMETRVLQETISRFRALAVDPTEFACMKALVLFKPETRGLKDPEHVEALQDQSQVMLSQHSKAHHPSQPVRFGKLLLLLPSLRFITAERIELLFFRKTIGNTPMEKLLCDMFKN
Rev-erbA mod = modulators of human Rev-erb alpha DNA binding | activity, % at 10 µM | Rev-erbα–FITC-DNA binding, fluorescence polarization, 90 min | AID 1259318 | actives 0.79% (n = 370,000);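 active = activity above about 14%, limit read from the data; passing the limit was not always enough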;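 note: 0% = DMSO wells with 35 nM protein and 100% = DMSO wells with 750 nM protein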
NR2E3 ag-2 = agonists of human nuclear receptor NR2E3 | AID 2300 | Q9Y5X4 | actives 0.12% (n = 320,000) | GST-NR2E3/biotin-RetCOR TR-FRET, 1536-well | inhibition of corepressor binding, % at 4.78 µM;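 active = percent inhibition above the cutoff of mean plus 3 SD of all tested compounds, set per screening campaign, cut at about 20% in these data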;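 note: 0% = DMSO wells and 100% = biotin wells as full block of FRET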
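System: GST-tagged NR2E3 plus biotinylated RetCOR corepressor; Amount: 1.35 nM GST-tagged NR2E3 final; Dosing: single nominal compound dose of 4.8 µM; Schedule: 5 h incubation at 4 °C; Technique: TR-FRET with europium anti-GST and streptavidin-D2, 340 nm excitation; Controls: biotin wells as high control, 0.6% DMSO wells as low control.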
PG9 binder = binds the HIV-1 gp120 antibody PG9; AID 624416; TR-FRET gp120-PG9 antibody binding; inhibition, % at 6.7 µM; actives 0.43% (n = 360,000); in the data active = inhibition above about 8.5%
VLA-4 inh = inhibition in a human VLA-4 binding assay | P13612 | VLA-4 expressing cells, ligand binding flow cytometry | inhibition, % (about 7 µM as worked out from the volumes in the protocol) | actives 0.2% (n = 330,000); in the data active = inhibition above about 50%
* hit, by the source's call; / = no result given. Rows were chosen to be rich in hits. Some 1.6% of all compounds tested hit in one or more screens of this group.

SMILES	NR2E3 ag-1	Rev-erbA mod	NR2E3 ag-2	PG9 binder	VLA-4 inh
CSc1nc(N)nc(SCC(=O)OC(C)C)c1C#N	-53.5	-0.6	1.3	-1.1	-13.1
NNc1nc2c(-c3cccc(C(F)(F)F)c3)nnn2c2ccccc12	-13.2	0.7	/	-0.6	-39.6
CC(CCC(C)C(C)(C)C)[C@@H]1CC[C@H]2C3C[C@H](OS(O)(=S)=S)[C@H]4C[C@H](OS(O)(=S)=S)[C@@H](OS(O)(=S)=S)C[C@]4(C)[C@H]3CC[C@]12C (some centres undefined) (tested in a mixture with another compound)	74.9*	/	/	/	-29.8
CN(c1ccccc1)S(=O)(=O)c1cc(Cl)ccc1Cl	-7.7	5.7	0.4	-0.7	51.3*
Nc1ccc(O)c(C(=O)O)c1	/	/	-4.3	/	50.7*
CC(=O)N1CCN(C(=S)NCc2ccccc2)CC1	5.9	-9.6	-2.6	0.3	54.5*
N#Cc1c(-c2ccc(Cl)cc2)n(O)c2ccccc12	98.5*	/	/	/	/
COc1ccc(OC)c(NC(=O)CSc2nc3scc(C)c3c(=O)[nH]2)c1	-20.4	-3.7	1.4	0.0	-1.1
COc1ccc2oc(C(=O)Nc3nnc(C)s3)c(C)c2c1	-131.2	2.3	2.0	-0.2	11.2
CC(=O)Nc1ccc(NS(=O)(=O)c2cc([N+](=O)[O-])ccc2C)cc1	8.7	1.6	1.8	-3.0	55.2*
OCCCNc1nnc(-c2ccccc2)c2ccccc12	-58.2	-8.6	3.8	-0.5	10.5
CCOC(=O)/C(=N\Nc1ccc(Br)cc1)N1CC(C)OC(C)C1 (centres undefined)	76.6*	/	-0.4	/	-2.2
Cc1cc(/C=C\c2ccc3cc(N(C)C)ccc3[n+]2C)c(C)n1-c1ccccc1	100.1*	/	4.8	/	/
Cc1cc(NC(=O)COc2ccc3ccccc3c2Br)no1	-11.3	4.2	/	10.0*	-1.5
CC[C@H](C)C1OC(=O)[C@@H](C)[C@@H](CC)NC(=O)[C@H](C)N(C)C(=O)C(C)(C)C(=O)C(C)NC(=O)[C@H](Cc2ccc(OC)cc2)N(C)C(=O)[C@H](C(C)C)N(C)C(=O)CNC(=O)[C@H](CC(C)C)N(C)C(=O)CNC1=O (some centres undefined)	81.1*	/	/	/	/
Cc1cc(C)cc(-n2c(C)cc(C=C(C#N)C#N)c2C)c1	-0.4	8.8	4.4	28.1*	1.1
Cn1c(COc2ccccc2)nnc1SCC(=O)Nc1ccc(S(=O)(=O)Nc2nccs2)cc1	/	-5.2	/	/	/
Cc1cccc(NC(=O)c2sc(NC(=O)COc3ccccc3)c(C#N)c2C)c1C	-18.4	9.9	2.2	0.8	0.6
CCN1CCN(CCCNc2ncnc3nc[nH]c23)CC1	-7.6	6.4	1.8	13.7*	-1.7
Cn1cc(C2(c3c[nH]c4ccccc34)CCN(C(=O)OC(C)(C)C)CC2)c2ccccc21	/	14.8	/	/	/
OC[C@H]1O[C@H](O[C@]2(CCl)O[C@H](CCl)[C@@H](O)[C@@H]2O)[C@H](O)[C@@H](O)[C@H]1Cl	/	9.3	/	/	/
CCN(CC)c1ccc(/C=C/C(=O)c2cccnc2)cc1	15.3	3.1	1.8	-2.7	50.3*
O=c1c(Cc2c(F)cccc2Cl)c(O)ccn1CCCN1CCOCC1	-0.1	5.8	-3.6	2.6	21.1
O=C(N/N=C/c1cc2c(cc1Br)OCO2)c1ccccn1	-41.2	-5.2	-0.1	-1.4	6.1
CS(=O)(=O)N(CC(=O)Nc1ccccc1Sc1ccccc1)c1ccc(F)cc1	-2.5	1.8	-2.0	14.4*	7.1
SMILES	NR2E3 ag-1	Rev-erbA mod	NR2E3 ag-2	PG9 binder	VLA-4 inh
Cc1ccc2oc(=O)c3cnn(CC(=O)NCCc4ccsc4)c3c2c1	-28.0	10.1	-2.3	22.5*	-3.1
Oc1ccc(Nc2nc3ccccc3nc2Nc2ccc(O)cc2)cc1	95.4*	/	1.9	/	-26.2
CCOC(=O)c1cc(NC(=O)c2ccccc2)c(=O)oc1-c1ccccc1	-4.5	8.3	2.8	0.3	9.7
CC(C)(C)NC(=O)[C@H]1CCC2C3CCC4NC(=O)C=C[C@]4(C)C3CC[C@@]21C (some centres undefined)	/	2.5	/	/	/
Cc1[nH]c2ccccc2c1CC(=O)Nc1ccc(Nc2cccnc2)c(Br)c1	/	7.1	/	-1.9	/
CCOc1ccc(S(=O)(=O)Nc2cnc3ccccc3c2)cc1	99.2*	-9.4	-0.5	2.6	4.3
Cn1c(=O)c2c(nc(Br)n2CC(=O)c2cccs2)n(C)c1=O	-4.6	-0.2	-0.1	1.8	6.5
